The values below come from ChEMBL document CHEMBL1156006, “Potent and cellularly active 4-aminoimidazole inhibitors of cyclin-dependent kinase 5/p25 for the treatment of Alzheimer's disease” (Bioorg Med Chem Lett, 2009).

Data set [1] can be described thus: Selectivity ratio, IC50 for CDK2/cyclin E over IC50 for CDK5/p25.
Data set [2] concerns the target T1, Cyclin-dependent kinase 5/CDK5 activator 1 (Homo sapiens, UniProt Q00535). The experiment in a line: Inhibition of CDK5/p25 by scintillation proximity assay. Format: protein-complex assay.
Data set [3] can be described thus: Apparent permeability from basolateral to apical side in human Caco-2 cells. On the technique in general: Caco-2 cells form a polarised layer with tight junctions and transporters.
Data set [4] can be described thus: Apparent permeability from apical to basolateral side in human Caco-2 cells.
The target in data set [5] is T1, Cyclin-dependent kinase 5/CDK5 activator 1. Put plainly: Inhibition of human CDK5/p25 expressed in CHO cells after 2 hrs by whole cell assay. Format: cell-based. A digest of the protocol:
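The cell line carries doxycycline-regulated CDK5, p25 and tau transgenes and was kept uninduced in doxycycline medium. Expression was induced by removing doxycycline for 24 h. Cells were then treated with compound for 2 h and lysed. Phosphorylated tau was measured in detergent-soluble extracts by AlphaLISA.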

Data set [6] deals with Glycogen synthase kinase-3 beta (Homo sapiens) (UniProt P49841). The experiment in a line: Inhibition of GSK3-beta at 10 uM by scintillation proximity assay. A digest of the protocol: (§1)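 Single-concentration profiling by scintillation proximity assay across a 20-kinase panel, including AMPK, GSK3b, MAPK1 and PHK. Compound was tested at 10, with ATP at the Km of each kinase.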
Background: Scintillation proximity formats need no separation of bound from free tracer.

Data set [7] in a line: Inhibition of AMPK at 10 uM by scintillation proximity assay. In a few lines: as §1
The nature of data set [8]: Inhibition of PHK at 10 uM by scintillation proximity assay. In a few lines: as §1
Data set [9] concerns the target Dual specificity protein kinase CLK1 (Homo sapiens) (UniProt P49759). The experiment in a line: Inhibition of CLK1 at 1 uM by scintillation proximity assay.
Data set [10] has as its target Casein kinase I isoform delta (Homo sapiens) (UniProt P48730). The experiment in a line: Inhibition of CK1delta at 10 uM by scintillation proximity assay.
Data set [11] addresses Dual specificity protein kinase CLK1 (Homo sapiens) (UniProt P49759). The experiment in a line: Inhibition of CLK1 at 10 uM by scintillation proximity assay.
In data set [12] the target is Casein kinase I isoform delta (Homo sapiens) (UniProt P48730). The experiment in a line: Inhibition of CK1delta at 1 uM by scintillation proximity assay.
Data set [13] concerns the target Mitogen-activated protein kinase 1 (Homo sapiens) (UniProt P28482). Put plainly: Inhibition of MAPK1/ERK2 at 10 uM by scintillation proximity assay. In a few lines: as §1
Data set [14] deals with T2, Cyclin-dependent kinase 2/cyclin A (Homo sapiens) (UniProt P24941+P20248+P78396). The experiment in a line: Inhibition of CDK2/cyclin A at 1 uM by scintillation proximity assay. The class given is protein-complex assay.
Data set [15] addresses Glycogen synthase kinase-3 beta (Homo sapiens) (UniProt P49841). The experiment in a line: Inhibition of GSK3-beta at 1 uM by scintillation proximity assay.
Data set [16] addresses T2, Cyclin-dependent kinase 2/cyclin A (Homo sapiens). The experiment in a line: Inhibition of CDK2/cyclin A at 10 uM by scintillation proximity assay. The class given is protein-complex assay.
For data set [17], the target named is Mitogen-activated protein kinase 1 (Homo sapiens) (UniProt P28482). Put plainly: Inhibition of MAPK1/ERK2 at 1 uM by scintillation proximity assay.
Data set [18] is described as follows: Plasma concentration in MDR1A/1B knockout mouse at 2 mg/kg, sc after 1 hr. Format: ADME, organism-based. Also on record: dose 2 mg/kg, route subcutaneous.
A short description of data set [19]: Ratio of drug level from brain to plasma in FV/B mouse at 2 mg/kg, sc after 1 hr.
A short description of data set [20]: Ratio of drug level from brain to plasma in MDR1A/1B knockout mouse at 2 mg/kg, sc after 1 hr.
The nature of data set [21]: Plasma concentration in FV/B mouse at 2 mg/kg, sc after 1 hr. The class given is ADME, organism-based. Also on record: dose 2 mg/kg, route subcutaneous.
The nature of data set [22]: Drug level in MDR1A/1B knockout mouse brain at 2 mg/kg, sc after 1 hr. The class given is ADME, organism-based. Also on record: dose 2 mg/kg, route subcutaneous. The conditions noted are these: read-out: Drug uptake.
Data set [23] is described as follows: Drug level in FV/B mouse brain at 2 mg/kg, sc after 1 hr. The class given is ADME, organism-based. Also noted: dose 2 mg/kg, route subcutaneous. The conditions noted are these: read-out: Drug uptake.
The nature of data set [24]: Selectivity ratio, IC50 for human CDK5/p25 by whole cell assay over IC50 for CDK5/p25.

pIC50: −log10 of the molar value.

T1 sequence (Q00535 whole entry): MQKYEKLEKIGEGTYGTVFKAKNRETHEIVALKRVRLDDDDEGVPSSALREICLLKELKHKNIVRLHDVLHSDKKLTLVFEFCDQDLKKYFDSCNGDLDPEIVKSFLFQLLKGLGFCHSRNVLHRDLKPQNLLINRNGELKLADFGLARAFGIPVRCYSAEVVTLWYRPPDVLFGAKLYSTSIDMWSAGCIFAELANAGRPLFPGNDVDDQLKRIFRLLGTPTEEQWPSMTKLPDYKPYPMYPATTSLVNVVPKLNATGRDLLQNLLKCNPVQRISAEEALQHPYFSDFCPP
T1 sequence (Q15078 whole entry, further chain): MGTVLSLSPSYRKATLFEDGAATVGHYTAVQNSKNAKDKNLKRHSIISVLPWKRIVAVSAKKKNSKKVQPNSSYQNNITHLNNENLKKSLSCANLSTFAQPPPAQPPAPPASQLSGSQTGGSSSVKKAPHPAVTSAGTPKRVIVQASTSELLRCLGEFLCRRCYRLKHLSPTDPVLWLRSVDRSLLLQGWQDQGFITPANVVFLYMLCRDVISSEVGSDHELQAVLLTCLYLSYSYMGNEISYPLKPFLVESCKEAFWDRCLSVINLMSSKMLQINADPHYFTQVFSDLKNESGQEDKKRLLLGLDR
Glycogen synthase kinase-3 beta (Homo sapiens), sequence (P49841 whole entry, looked up): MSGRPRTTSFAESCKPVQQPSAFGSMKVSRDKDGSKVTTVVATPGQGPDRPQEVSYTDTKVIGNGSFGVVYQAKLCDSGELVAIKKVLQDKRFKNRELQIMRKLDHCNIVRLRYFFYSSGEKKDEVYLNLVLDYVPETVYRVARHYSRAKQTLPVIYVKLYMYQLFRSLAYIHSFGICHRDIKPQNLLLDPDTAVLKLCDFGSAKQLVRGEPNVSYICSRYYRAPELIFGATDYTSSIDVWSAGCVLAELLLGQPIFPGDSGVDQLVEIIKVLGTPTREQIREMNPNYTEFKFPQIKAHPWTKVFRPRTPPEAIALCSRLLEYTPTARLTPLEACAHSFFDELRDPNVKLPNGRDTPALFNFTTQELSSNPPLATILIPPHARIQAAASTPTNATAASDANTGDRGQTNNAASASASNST
Dual specificity protein kinase CLK1 (Homo sapiens), sequence (P49759 whole entry, looked up, canonical isoform): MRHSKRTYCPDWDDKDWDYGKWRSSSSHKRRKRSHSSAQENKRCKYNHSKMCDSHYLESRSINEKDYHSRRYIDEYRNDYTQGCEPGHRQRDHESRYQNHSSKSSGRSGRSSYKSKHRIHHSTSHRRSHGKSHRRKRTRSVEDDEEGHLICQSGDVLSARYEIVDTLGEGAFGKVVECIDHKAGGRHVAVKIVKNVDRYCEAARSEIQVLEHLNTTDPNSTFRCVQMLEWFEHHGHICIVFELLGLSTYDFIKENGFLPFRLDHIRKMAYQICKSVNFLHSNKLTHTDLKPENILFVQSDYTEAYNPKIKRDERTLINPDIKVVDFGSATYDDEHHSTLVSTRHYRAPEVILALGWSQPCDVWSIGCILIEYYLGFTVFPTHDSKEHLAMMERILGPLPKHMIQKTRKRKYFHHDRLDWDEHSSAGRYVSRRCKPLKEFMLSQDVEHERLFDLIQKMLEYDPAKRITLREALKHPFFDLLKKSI
Casein kinase I isoform delta (Homo sapiens), sequence (P48730 whole entry, looked up, canonical isoform): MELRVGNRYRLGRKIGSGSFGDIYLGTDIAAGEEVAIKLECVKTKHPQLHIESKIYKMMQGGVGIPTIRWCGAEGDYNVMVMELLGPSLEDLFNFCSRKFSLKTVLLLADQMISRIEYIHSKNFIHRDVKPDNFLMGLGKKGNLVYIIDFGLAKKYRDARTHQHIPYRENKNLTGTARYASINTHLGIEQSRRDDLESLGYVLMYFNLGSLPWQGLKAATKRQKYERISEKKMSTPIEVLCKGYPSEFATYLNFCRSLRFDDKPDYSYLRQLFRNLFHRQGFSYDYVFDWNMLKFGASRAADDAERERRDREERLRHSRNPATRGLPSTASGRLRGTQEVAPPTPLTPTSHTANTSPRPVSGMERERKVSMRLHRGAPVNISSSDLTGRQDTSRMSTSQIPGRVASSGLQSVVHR
Mitogen-activated protein kinase 1 (Homo sapiens), sequence (P28482 whole entry): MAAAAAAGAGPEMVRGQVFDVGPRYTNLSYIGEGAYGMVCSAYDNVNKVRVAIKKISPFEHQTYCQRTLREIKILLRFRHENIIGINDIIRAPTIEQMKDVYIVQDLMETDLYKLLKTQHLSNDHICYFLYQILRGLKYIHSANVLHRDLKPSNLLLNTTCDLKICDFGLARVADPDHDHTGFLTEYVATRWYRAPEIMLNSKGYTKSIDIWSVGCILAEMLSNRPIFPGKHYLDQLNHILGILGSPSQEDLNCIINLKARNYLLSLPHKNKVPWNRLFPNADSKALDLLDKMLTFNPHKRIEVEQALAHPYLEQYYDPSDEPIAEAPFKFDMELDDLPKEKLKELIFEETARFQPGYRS

`COc1ccc(CC(=O)Nc2cn([C@H]3C[C@@H](C(=O)OC)C3)cn2)cc1`: the Ratio IC50 in data set [1] is 0.7. Moreover, in [2], the pIC50 (in general, the negative decadic logarithm of the IC50, by convention in mol/L) was 6.84.
Regarding `CC(=O)N[C@H]1C[C@@H](n2cnc(NC(=O)Cc3cccc4ccccc34)c2)C1`, in data set [1], the Ratio IC50 was 17. The Papp B→A (usually how fast a substance crosses the layer from the basolateral side) in data set [3] is 175 nm/s. Moreover, in [4], the Papp A→B (as a rule, how fast a substance crosses the layer from the apical side) turned out to be 15 nm/s. Further, the pIC50 is 8.10 in [2] and < 4.52 in [5].
Consider `CC(=O)N(C)[C@H]1C[C@@H](n2cnc(NC(=O)Cc3cccc4ccccc34)c2)C1`, for which the Ratio IC50 in data set [1] is 15. The compound further showed a pIC50 in [2] of 6.97.
With `COc1ccc(CC(=O)Nc2cn(C3CCC3)cn2)cc1`, the results for the inhibition in [6], in data set [7] and in [8] were 34%, 48% and 32%, respectively. The compound also gave a pIC50 in [2] of 6.84.
Turning to `COc1ccc(CC(=O)Nc2cn([C@H]3C[C@@H](NS(C)(=O)=O)C3)cn2)cc1`, the Ratio IC50 in data set [1] was determined as 6. Moreover, the pIC50 in data set [2] is 6.75.
As to `COc1ccc(CC(=O)Nc2cn([C@H]3C[C@@H](NC(C)=O)C3)cn2)cc1`, the Ratio IC50 in data set [1] worked out at 7. Further, the inhibition (in general, the change of the read-out against control, counted positive when it falls) in data set [6] was determined as 100%; in data set [9], 55%; in data set [10], 39%; in [11] it was 92%; in data set [12], 7%; in data set [13], 89%. Further, the inhibition in [14] is 94%; in [15] it was 94%; in [16], 101%; in data set [17], 47%. Besides, in data set [2], the pIC50 is 8.05.
For `COc1ccc(CC(=O)Nc2cn([C@H]3C[C@H](C(=O)OC)C3)cn2)cc1`, the Ratio IC50 in data set [1] was found to be 0.2. The pIC50 in data set [2] is 5.36.
For the compound `O=C(Cc1cccc2ccccc12)Nc1cn([C@H]2C[C@@H](NC(=O)c3cccnc3)C2)cn1`, the Ratio IC50 in [1] turned out to be 15. The pIC50 in data set [2] is 7.34; in data set [5] it was < 4.52.
Turning to `NC(=O)[C@H]1C[C@@H](n2cnc(NC(=O)Cc3cccc4ccccc34)c2)C1`, the Ratio IC50 in data set [1] was 2. The pIC50 in [2] is 6.41.
Consider `O=C(Cc1ccccc1)Nc1cn(C2CCC2)cn1`, for which the pIC50 in data set [2] was 6.30.
Take `O=C(Cc1cccc2ccccc12)Nc1cn([C@H]2C[C@@H](NC(=O)c3ccccn3)C2)cn1`: in data set [1], the Ratio IC50 turned out to be 20. Besides, the Papp B→A in data set [3] was 210 nm/s. For the same compound, the Papp A→B in data set [4] came out at 260 nm/s. In addition, the pIC50 in data set [2] is 7.85; in data set [5] it was 5.89.
As for `COc1ccc(CC(=O)Nc2cn(C(C)C)cn2)cc1`, in data set [2], the pIC50 is 6.37.
On to `COc1ccc(CC(=O)Nc2cn(Cc3ccccc3)cn2)cc1`, for which, in [2], the pIC50 is 5.06.
Turning to `COc1ccc(CC(=O)Nc2cn([C@H]3C[C@H](O)C3)cn2)cc1`, in [1], the Ratio IC50 stood at 0.7. For the same compound, the pIC50 in [2] was 5.96.
Regarding `O=C(Cc1ccccc1)Nc1ncc(C2CCC2)s1`, in [1], the Ratio IC50 worked out at 1.5. Moreover, in data set [2], the pIC50 is 7.19.
The compound `COc1ccc(CC(=O)Nc2cn(C3CCCC3)cn2)cc1` had a negative logarithm of the IC50 (pIC50) in data set [2] of 6.81.
On to `O=C(Cc1cccc2ccccc12)Nc1cn([C@H]2C[C@@H](NC(=O)c3ccncc3)C2)cn1`, for which, in data set [1], the Ratio IC50 was determined as 11. Besides, the pIC50 in data set [2] was 7.55.
For `Cc1cccc(C(=O)N[C@H]2C[C@@H](n3cnc(NC(=O)Cc4cccc5ccccc45)c3)C2)n1`, the concentration at 1 h was 0.336 µg/mL in [18], 0.28 µg/mL in data set [21], 383 ng/g in data set [22] and 34 ng/g in [23]. The Kp (in general, the ratio of the level in a tissue or fluid to that in plasma or blood) at 1 h in data set [19] was determined as 0.12; in data set [20], 1.1. In addition, the pIC50 in data set [2] is 8.22; in [5], 6.64.
In [2], `COc1ccc(CC(=O)Nc2cn(C3CC3)cn2)cc1` had a pIC50 of 6.09.
Take `COc1ccc(CC(=O)Nc2cn([C@H]3C[C@@H](O)C3)cn2)cc1`: in [1], the Ratio IC50 is 0.7. In addition, the pIC50 in data set [2] is 7.02.
Turning to `O=C(Cc1cccc2ccccc12)Nc1cn([C@H]2C[C@@H](NC(=O)c3cccc(Cl)n3)C2)cn1`, the Ratio IC50 in data set [1] was 34; in data set [24], 100. For the same compound, the pIC50 in data set [2] is 8.22; in data set [5], 6.17.
Take `COc1ccc(CC(=O)Nc2cn(C)cn2)cc1`: the negative-log IC50 (pIC50) in data set [2] was < 5.00.
With `O=C(Cc1cccc2ccccc12)Nc1cn(C2CCC2)cn1`, in [2], the pIC50 was 7.34.
For the compound `COc1ccc(CC(=O)Nc2cn(C3CCCCC3)cn2)cc1`, the pIC50 in [2] was 6.13.
